# Results taken from the M2OR odorant receptor database.
# Tests used:
# Conditions in all cases: stereoisomer not certain
# UniProt Q8VGZ2 = molecular target: T1, UniProt Q8VGZ2
# T1 sequence (whole entry): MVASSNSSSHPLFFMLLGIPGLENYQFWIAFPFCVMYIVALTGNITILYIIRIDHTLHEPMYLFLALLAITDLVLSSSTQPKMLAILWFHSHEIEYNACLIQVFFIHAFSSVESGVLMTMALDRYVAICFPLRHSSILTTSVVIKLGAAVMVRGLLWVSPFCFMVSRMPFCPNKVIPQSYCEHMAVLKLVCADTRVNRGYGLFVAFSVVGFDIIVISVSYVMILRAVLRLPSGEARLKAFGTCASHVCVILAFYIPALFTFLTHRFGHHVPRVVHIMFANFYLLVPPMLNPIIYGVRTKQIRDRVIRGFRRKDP
# Method in brief: (§1)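 Each receptor–molecule pair is labelled responsive or non-responsive (inactive) according to whether the original authors judged the measured signal statistically different from baseline. The data were taken from the main text and supplementary material of published papers and checked for typos and inconsistencies. Assay methods differed by source, with transient luciferase assays in mammalian cell lines being common.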
# UniProt Q8VGZ7 = molecular target: T2, UniProt Q8VGZ7
# T2 sequence (whole entry): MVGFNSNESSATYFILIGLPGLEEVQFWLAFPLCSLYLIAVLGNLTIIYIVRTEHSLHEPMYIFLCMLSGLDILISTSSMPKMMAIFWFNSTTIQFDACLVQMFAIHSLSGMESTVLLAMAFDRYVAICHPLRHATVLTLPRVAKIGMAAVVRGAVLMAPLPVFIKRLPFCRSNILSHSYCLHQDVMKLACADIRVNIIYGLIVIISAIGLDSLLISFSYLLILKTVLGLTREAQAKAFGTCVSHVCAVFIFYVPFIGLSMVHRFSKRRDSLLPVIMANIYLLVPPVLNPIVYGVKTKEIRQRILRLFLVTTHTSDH
# Method in brief: as §1
# UniProt Q8VH16 = molecular target: T3, UniProt Q8VH16
# T3 sequence (whole entry): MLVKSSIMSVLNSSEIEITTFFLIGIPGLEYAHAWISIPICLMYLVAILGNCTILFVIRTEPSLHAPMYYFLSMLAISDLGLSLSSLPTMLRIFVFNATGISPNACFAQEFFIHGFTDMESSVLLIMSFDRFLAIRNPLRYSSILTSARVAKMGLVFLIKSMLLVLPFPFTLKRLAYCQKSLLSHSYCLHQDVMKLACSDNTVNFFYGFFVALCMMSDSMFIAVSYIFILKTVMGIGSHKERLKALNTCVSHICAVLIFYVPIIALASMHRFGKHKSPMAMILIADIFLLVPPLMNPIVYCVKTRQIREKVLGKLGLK
# Method in brief: as §1
# UniProt Q8VH20 = molecular target: T4, UniProt Q8VH20
# T4 sequence (whole entry): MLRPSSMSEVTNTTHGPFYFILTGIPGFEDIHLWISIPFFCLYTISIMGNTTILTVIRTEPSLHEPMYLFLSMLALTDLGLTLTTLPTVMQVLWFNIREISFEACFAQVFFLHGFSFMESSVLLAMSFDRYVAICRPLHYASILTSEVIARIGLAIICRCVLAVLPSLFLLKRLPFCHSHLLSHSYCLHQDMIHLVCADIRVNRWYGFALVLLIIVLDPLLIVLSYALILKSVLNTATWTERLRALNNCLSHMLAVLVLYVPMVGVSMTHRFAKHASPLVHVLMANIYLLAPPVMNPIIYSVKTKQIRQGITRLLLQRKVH
# Method in brief: as §1
# UniProt Q8VH21 = molecular target: T5, UniProt Q8VH21
# T5 sequence (whole entry): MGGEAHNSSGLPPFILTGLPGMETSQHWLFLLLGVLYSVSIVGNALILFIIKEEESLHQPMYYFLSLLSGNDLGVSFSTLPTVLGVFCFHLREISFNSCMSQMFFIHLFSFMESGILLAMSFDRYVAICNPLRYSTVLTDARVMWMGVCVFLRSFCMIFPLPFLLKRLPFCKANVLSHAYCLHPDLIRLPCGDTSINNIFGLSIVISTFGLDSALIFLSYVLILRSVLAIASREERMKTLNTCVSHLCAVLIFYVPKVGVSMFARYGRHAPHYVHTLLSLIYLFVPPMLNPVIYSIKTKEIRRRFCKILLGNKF
# Method in brief: as §1
# UniProt Q924H8 = molecular target: T6, UniProt Q924H8
# T6 sequence (whole entry): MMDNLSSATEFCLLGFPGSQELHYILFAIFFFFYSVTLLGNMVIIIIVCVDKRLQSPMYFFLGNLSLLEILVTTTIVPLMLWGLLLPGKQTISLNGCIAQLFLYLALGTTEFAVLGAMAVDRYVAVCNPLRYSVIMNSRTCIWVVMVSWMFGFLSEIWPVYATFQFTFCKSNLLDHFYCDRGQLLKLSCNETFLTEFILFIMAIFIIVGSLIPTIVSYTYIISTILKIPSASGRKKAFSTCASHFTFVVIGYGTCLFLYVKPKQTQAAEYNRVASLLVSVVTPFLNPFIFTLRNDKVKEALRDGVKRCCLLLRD
# Method in brief: as §1
# UniProt Q8VGX8 = molecular target: T7, UniProt Q8VGX8
# T7 sequence (whole entry): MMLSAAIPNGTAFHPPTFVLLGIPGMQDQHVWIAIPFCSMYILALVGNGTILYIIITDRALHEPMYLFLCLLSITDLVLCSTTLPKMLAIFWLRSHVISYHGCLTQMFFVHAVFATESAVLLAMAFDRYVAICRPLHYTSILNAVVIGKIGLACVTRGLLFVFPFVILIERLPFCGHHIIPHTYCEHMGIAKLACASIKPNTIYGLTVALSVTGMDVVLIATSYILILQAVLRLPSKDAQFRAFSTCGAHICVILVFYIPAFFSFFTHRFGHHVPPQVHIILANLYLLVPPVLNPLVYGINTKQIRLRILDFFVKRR
# Method in brief: as §1
# UniProt Q8VH18 = molecular target: T8, UniProt Q8VH18
# T8 sequence (whole entry): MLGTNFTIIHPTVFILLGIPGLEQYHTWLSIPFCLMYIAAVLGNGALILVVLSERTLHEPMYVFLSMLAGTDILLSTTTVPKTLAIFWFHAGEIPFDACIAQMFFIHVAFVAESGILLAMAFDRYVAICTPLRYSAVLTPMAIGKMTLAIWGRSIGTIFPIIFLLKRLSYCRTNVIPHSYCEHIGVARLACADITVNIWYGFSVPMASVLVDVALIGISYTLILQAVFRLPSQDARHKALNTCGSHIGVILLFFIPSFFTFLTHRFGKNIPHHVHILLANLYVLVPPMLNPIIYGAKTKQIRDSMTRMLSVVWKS
# Method in brief: as §1
# UniProt Q924X8 = molecular target: T9, UniProt Q924X8
# T9 sequence (whole entry): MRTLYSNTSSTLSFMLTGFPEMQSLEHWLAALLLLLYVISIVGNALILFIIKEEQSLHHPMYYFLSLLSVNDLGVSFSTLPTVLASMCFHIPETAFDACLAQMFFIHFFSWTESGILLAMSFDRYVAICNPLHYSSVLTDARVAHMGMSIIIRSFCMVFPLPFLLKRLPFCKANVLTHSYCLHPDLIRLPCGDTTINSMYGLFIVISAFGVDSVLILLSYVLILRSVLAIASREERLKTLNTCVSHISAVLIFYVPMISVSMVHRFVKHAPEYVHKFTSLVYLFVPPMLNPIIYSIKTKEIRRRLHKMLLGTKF
# Method in brief: as §1
# UniProt Q99NH4 = molecular target: T10, UniProt Q99NH4
# T10 sequence (whole entry): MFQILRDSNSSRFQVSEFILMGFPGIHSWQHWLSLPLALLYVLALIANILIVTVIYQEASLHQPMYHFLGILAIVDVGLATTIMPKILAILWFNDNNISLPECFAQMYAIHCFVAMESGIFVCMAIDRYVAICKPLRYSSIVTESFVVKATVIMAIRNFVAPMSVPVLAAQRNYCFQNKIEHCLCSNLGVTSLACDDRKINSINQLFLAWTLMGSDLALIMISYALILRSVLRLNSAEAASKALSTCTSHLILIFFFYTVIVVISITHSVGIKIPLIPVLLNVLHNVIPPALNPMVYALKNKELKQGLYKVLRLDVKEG
# Method in brief: as §1
# UniProt Q9WU94 = molecular target: T11, UniProt Q9WU94
# T11 sequence (whole entry): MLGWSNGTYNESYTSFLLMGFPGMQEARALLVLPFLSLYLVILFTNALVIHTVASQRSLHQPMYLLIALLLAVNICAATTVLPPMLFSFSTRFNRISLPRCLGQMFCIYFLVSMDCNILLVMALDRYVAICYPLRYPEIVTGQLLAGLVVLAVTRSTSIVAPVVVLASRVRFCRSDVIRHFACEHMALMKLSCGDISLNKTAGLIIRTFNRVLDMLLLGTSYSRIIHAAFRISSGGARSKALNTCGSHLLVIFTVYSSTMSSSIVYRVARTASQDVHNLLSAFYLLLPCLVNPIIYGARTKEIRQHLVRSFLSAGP
# Method in brief: as §1
# UniProt Q9WVD7 = molecular target: T12, UniProt Q9WVD7
# T12 sequence (whole entry): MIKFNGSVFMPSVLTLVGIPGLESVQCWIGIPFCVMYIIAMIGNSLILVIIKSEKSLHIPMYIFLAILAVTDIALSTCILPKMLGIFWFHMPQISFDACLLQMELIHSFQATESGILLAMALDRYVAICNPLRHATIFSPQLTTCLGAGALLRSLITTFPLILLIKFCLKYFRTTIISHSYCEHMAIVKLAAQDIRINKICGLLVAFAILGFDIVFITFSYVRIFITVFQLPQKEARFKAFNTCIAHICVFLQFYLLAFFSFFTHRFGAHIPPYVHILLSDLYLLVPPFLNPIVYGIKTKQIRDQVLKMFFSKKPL
# Method in brief: as §1
# 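Further: active if original authors judged signal statistically different from baseline.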
Structure (SMILES),odorant receptor agonist call (UniProt Q8VGZ2),odorant receptor agonist call (UniProt Q8VGZ7),odorant receptor agonist call (UniProt Q8VH16),odorant receptor agonist call (UniProt Q8VH20),odorant receptor agonist call (UniProt Q8VH21),odorant receptor agonist call (UniProt Q924H8),odorant receptor agonist call (UniProt Q8VGX8),odorant receptor agonist call (UniProt Q8VH18),odorant receptor agonist call (UniProt Q924X8),odorant receptor agonist call (UniProt Q99NH4),odorant receptor agonist call (UniProt Q9WU94),odorant receptor agonist call (UniProt Q9WVD7)
CCOC(=O)CC(C)C,inactive,inactive,inactive,inactive,inactive,inactive,–,–,–,–,–,–
CC=Cc1ccc(OC)cc1,inactive,inactive,inactive,inactive,inactive,inactive,–,–,–,–,–,–
CC1(C)CC(=O)CC(=O)C1,inactive,inactive,inactive,inactive,inactive,inactive,–,–,–,–,–,–
O=C(O)CCCCBr,–,–,–,–,–,–,inactive,inactive,active,inactive,inactive,inactive
O=C(O)CCCCCC(=O)O,–,–,–,–,–,–,inactive,inactive,active,inactive,inactive,inactive
